Assay results from ChEMBL document CHEMBL2016529, “Synthesis and biological evaluation of novel potent angiotensin II receptor antagonists with anti-hypertension effect” (Bioorg Med Chem, 2012).
pIC50, pKi: −log10 of the molar value. Active and inactive are the calls of the source. The rule behind the calls is not given here.

Legend:
[1] = (§1) Displacement of [I125]angiotensin2 from AT1 receptor in Sprague-Dawley rat VSMC after 2.5 hrs by gamma spectrophotometry
Procedure, shortened: (§2)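 Smooth muscle cells from rat aorta were isolated by collagenase digestion (1 h, 37 °C) and grown in DMEM with 15% FBS. Quiescent, confluent monolayers were incubated in PBS with 0.1 nM 125I-Ang II and compound at final 1×10^-12 to 1×10^-6 M for 2.5 h at 4 °C. Nonspecific binding was defined with 1×10^-6 M competitor. Cells were washed three times, lysed in 0.1 M NaOH, and bound radioactivity was gamma counted.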

[2] = species on record: Rattus norvegicus; experiment: as §1; procedure, shortened: as §2
[3] = tested on: Rattus norvegicus; experiment: Antihypertensive activity in rat spontaneous hypertensive model assessed as reduction in systolic blood pressure at 15 mg/kg, po up to 10 hrs; format: functional, organism-based; set-up: dose 15 mg/kg; settings: Artery
Procedure, shortened: (§3)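 Male spontaneously hypertensive rats, randomized into groups of ten. Compound suspended in 0.5% sodium carboxymethyl cellulose and given orally once at 15 or 30 mg/kg. Negative controls received the same volume of vehicle, and valsartan and irbesartan at equal doses served as positive controls. Blood pressure (SBP, DBP) and heart rate were monitored over 0–10 h after dosing with a biological signal analysis system.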

[4] = tested on: Rattus norvegicus; experiment: Antihypertensive activity in rat spontaneous hypertensive model assessed as reduction in systolic blood pressure at 30 mg/kg, po up to 10 hrs; format: functional, organism-based; set-up: dose 30 mg/kg; settings: Artery; procedure, shortened: as §3
[5] = tested on: Rattus norvegicus; experiment: Antihypertensive activity in rat spontaneous hypertensive model assessed as time of maximum effect on systolic blood pressure at 30 mg/kg, po; format: functional, Artery; procedure, shortened: as §3
[6] = tested on: Rattus norvegicus; experiment: Antihypertensive activity in rat spontaneous hypertensive model assessed as reduction in diastolic blood pressure at 15 mg/kg, po up to 10 hrs; format: functional, organism-based; set-up: dose 15 mg/kg; settings: Artery; procedure, shortened: as §3
[7] = tested on: Rattus norvegicus; experiment: Antihypertensive activity in rat spontaneous hypertensive model assessed as reduction in diastolic blood pressure at 30 mg/kg, po up to 10 hrs; format: functional, organism-based; set-up: dose 30 mg/kg; settings: Artery; procedure, shortened: as §3
[8] = tested on: Rattus norvegicus; experiment: Antihypertensive activity in rat spontaneous hypertensive model assessed as time of maximum effect on diastolic blood pressure at 30 mg/kg, po; format: functional, Artery; procedure, shortened: as §3
[9] = tested on: Rattus norvegicus; experiment: Toxicity in rat spontaneous hypertensive model assessed as effect on heart rate at 30 mg/kg, po; format: organism-based; set-up: dose 30 mg/kg, route oral; settings: in vivo; procedure, shortened: as §3
[10] = tested on: Rattus norvegicus; experiment: Toxicity in rat spontaneous hypertensive model assessed as effect on heart rate at 15 mg/kg, po; format: organism-based; set-up: dose 15 mg/kg, route oral; settings: in vivo; procedure, shortened: as §3
[11] = Acute toxicity in intragastrically dosed ICR rat; format: organism-based; settings: in vivo, po
Procedure, shortened: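 ICR rats (6–8 weeks, individually weighed) dosed intragastrically at 1000.0–5000.0 mg/kg (six dose levels); daily survival over 14 days. LD50 with 95% confidence limits obtained by logistic regression (GLM) curve fitting of 14-day mortality data.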

[12] = tested on: Rattus norvegicus; experiment: Acute toxicity in ICR rat assessed as hypokinetic beginning at 2236.1 mg/kg, administered intragastrically after 5 hrs; format: organism-based; set-up: dose 2236.1 mg/kg, route intragastric; settings: in vivo, po
Procedure, shortened: (§4)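 Normal ICR rats, 6–8 weeks, weighed individually; single intragastric doses of 5000.0, 3823.6, 2924.0, 2236.1, 1710.0 or 1000.0 mg/kg. Survival checked daily for two weeks. Animals observed continuously for physical signs of toxicity (skin changes, mobility, aggressiveness, respiratory movements). Survivors dissected at the end and organs examined for pathological changes.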

[13] = tested on: Rattus norvegicus; experiment: Acute toxicity in ICR rat assessed as hypokinetic beginning at 2924 mg/kg, administered intragastrically after 5 hrs; format: organism-based; set-up: dose 2924 mg/kg, route intragastric; settings: in vivo, po; procedure, shortened: as §4
[14] = tested on: Rattus norvegicus; experiment: Acute toxicity in ICR rat assessed as hypokinetic beginning at 3823.6 mg/kg, administered intragastrically after 5 hrs; format: organism-based; set-up: dose 3823.6 mg/kg, route intragastric; settings: in vivo, po; procedure, shortened: as §4
[15] = tested on: Rattus norvegicus; experiment: Acute toxicity in ICR rat assessed as hypokinetic beginning at 5000 mg/kg, administered intragastrically after 5 hrs; format: organism-based; set-up: dose 5000 mg/kg, route intragastric; settings: in vivo, po; procedure, shortened: as §4
[16] = tested on: Rattus norvegicus; experiment: Acute toxicity in ICR rat assessed as weight loss at 1000 mg/kg, administered intragastrically after 2 weeks; format: organism-based; set-up: dose 1000 mg/kg, route intragastric; settings: in vivo, po, 336 h; procedure, shortened: as §4
[17] = tested on: Rattus norvegicus; experiment: Acute toxicity in ICR rat assessed as weight loss at 1710 mg/kg, administered intragastrically after 2 weeks; format: organism-based; set-up: dose 1710 mg/kg, route intragastric; settings: in vivo, po, 336 h; procedure, shortened: as §4
[18] = tested on: Rattus norvegicus; experiment: Acute toxicity in ICR rat assessed as weight loss at 2236.1 mg/kg, administered intragastrically after 2 weeks; format: organism-based; set-up: dose 2236.1 mg/kg, route intragastric; settings: in vivo, po, 336 h; procedure, shortened: as §4
[19] = tested on: Rattus norvegicus; experiment: Acute toxicity in ICR rat assessed as weight loss at 2924 mg/kg, administered intragastrically after 2 weeks; format: organism-based; set-up: dose 2924 mg/kg, route intragastric; settings: in vivo, po, 336 h; procedure, shortened: as §4
[20] = tested on: Rattus norvegicus; experiment: Acute toxicity in ICR rat assessed as weight loss at 3823.6 mg/kg, administered intragastrically after 2 weeks; format: organism-based; set-up: dose 3823.6 mg/kg, route intragastric; settings: in vivo, po, 336 h; procedure, shortened: as §4
[21] = tested on: Rattus norvegicus; experiment: Acute toxicity in ICR rat assessed as weight loss at 5000 mg/kg, administered intragastrically after 2 weeks; format: organism-based; set-up: dose 5000 mg/kg, route intragastric; settings: in vivo, po, 336 h; procedure, shortened: as §4
[22] = Acute toxicity in ICR rat assessed as mortality at 1000 mg/kg, administered intragastrically after 14 days relative to control; format: organism-based; set-up: dose 1000 mg/kg, route intragastric; settings: in vivo, po, read-out: Activity; procedure, shortened: as §4
[23] = Acute toxicity in ICR rat assessed as mortality at 1710 mg/kg, administered intragastrically after 14 days relative to control; format: organism-based; set-up: dose 1710 mg/kg, route intragastric; settings: in vivo, po, read-out: Activity; procedure, shortened: as §4
[24] = Acute toxicity in ICR rat assessed as mortality at 2236.1 mg/kg, administered intragastrically after 14 days relative to control; format: organism-based; set-up: dose 2236.1 mg/kg, route intragastric; settings: in vivo, po, read-out: Activity; procedure, shortened: as §4
[25] = Acute toxicity in ICR rat assessed as mortality at 2924 mg/kg, administered intragastrically after 14 days relative to control; format: organism-based; set-up: dose 2924 mg/kg, route intragastric; settings: in vivo, po, read-out: Activity; procedure, shortened: as §4
[26] = Acute toxicity in ICR rat assessed as mortality at 3823.6 mg/kg, administered intragastrically after 14 days relative to control; format: organism-based; set-up: dose 3823.6 mg/kg, route intragastric; settings: in vivo, po, read-out: Activity; procedure, shortened: as §4
[27] = Acute toxicity in ICR rat assessed as mortality at 5000 mg/kg, administered intragastrically after 14 days relative to control; format: organism-based; set-up: dose 5000 mg/kg, route intragastric; settings: in vivo, po, read-out: Activity; procedure, shortened: as §4
[28] = tested on: Rattus norvegicus; experiment: Acute toxicity in ICR rat assessed as hypokinetic beginning at 1000 mg/kg, administered intragastrically after 5 hrs; format: organism-based; set-up: dose 1000 mg/kg, route intragastric; settings: in vivo, po; procedure, shortened: as §4
[29] = tested on: Rattus norvegicus; experiment: Acute toxicity in ICR rat assessed as hypokinetic beginning at 1710 mg/kg, administered intragastrically after 5 hrs; format: organism-based; set-up: dose 1710 mg/kg, route intragastric; settings: in vivo, po; procedure, shortened: as §4

Row | SMILES | pIC50 [1] | pKi [1] | inhibition [2] | Activity [3] | Activity [4] | Time [5] | Activity [6] | Activity [7] | Time [8] | Activity [9] | Activity [10] | further results
1 | CCCCC1=NC2(CCCC2)C(=O)N1Cc1ccc(-c2ccccc2-c2nnn[nH]2)cc1 [IRBESARTAN] | 9.24 | 9.39 | Dose-dependent effect | Active | Active | 3 h | Active | Active | 3 h | Non-toxic | Non-toxic | –
2 | CCCCC(=O)N(Cc1ccc(-c2ccccc2-c2nc(=O)o[nH]2)cc1)[C@@H](CC(C)C)C(=O)O | 7.99 | 8.16 | Dose-dependent effect | inactive | inactive | – | inactive | inactive | – | Non-toxic | Non-toxic | –
3 | CCCCC(=O)N(Cc1ccc(-c2ccccc2-c2nnn[nH]2)cc1)[C@H](C(=O)O)C(C)C [VALSARTAN] | 8.58 | 8.65 | Dose-dependent effect | Active | – | – | Active | – | – | Non-toxic | Non-toxic | LD50 [11]: 308 mg/kg
4 | CCCCc1nc(Cl)c(CO)n1Cc1ccc(-c2ccccc2-c2nn[nH]n2)cc1 [LOSARTAN] | – | – | – | – | – | – | – | – | – | – | – | LD50 [11]: 2250 mg/kg
5 | CCCC(=O)N(Cc1ccc(-c2ccccc2-c2nc(=O)o[nH]2)cc1)[C@H](C(=O)O)C(C)C | 9.31 | 9.48 | Dose-dependent effect | Active | Active | 3 h | Active | Active | 3 h | Non-toxic | Non-toxic | Activity [12]: Toxic; Activity [13]: Toxic; Activity [14]: Toxic; Activity [15]: Toxic; Activity [16]: Non-toxic; Activity [17]: Non-toxic; Activity [18]: Non-toxic; Activity [19]: Non-toxic; Activity [20]: Non-toxic; Activity [21]: Non-toxic; mortality at 336 h [22]: 0%; mortality at 336 h [23]: 30%; mortality at 336 h [24]: 50%; mortality at 336 h [25]: 60%; mortality at 336 h [26]: 80%; mortality at 336 h [27]: 100%; LD50 [11]: 2320 mg/kg; Activity [28]: Non-toxic; Activity [29]: Toxic
6 | CCCC(=O)N(Cc1ccc(-c2ccccc2-c2nc(=O)o[nH]2)cc1)[C@@H](CC(C)C)C(=O)O | 7.44 | 7.61 | Dose-dependent effect | Active | Active | 3 h | Active | Active | 3 h | Non-toxic | Non-toxic | –
7 | CCCCC(=O)N(Cc1ccc(-c2ccccc2-c2nc(=O)o[nH]2)cc1)[C@H](C(=O)O)C(C)C | 8.01 | 8.18 | Dose-dependent effect | Active | Active | 3 h | Active | Active | 3 h | Non-toxic | Non-toxic | –
8 | CCCC(=O)N(Cc1ccc(-c2ccccc2-c2nc(=O)o[nH]2)cc1)[C@@H](Cc1ccccc1)C(=O)O | 7.58 | 7.75 | Dose-dependent effect | inactive | inactive | – | inactive | inactive | – | Non-toxic | Non-toxic | –
9 | CCCCC(=O)N(Cc1ccc(-c2ccccc2-c2nc(=O)o[nH]2)cc1)[C@@H](Cc1ccccc1)C(=O)O | 7.74 | 7.92 | Dose-dependent effect | inactive | inactive | – | inactive | inactive | – | Non-toxic | Non-toxic | –
10 | CCC(=O)N(Cc1ccc(-c2ccccc2-c2nc(=O)o[nH]2)cc1)[C@H](C(=O)O)C(C)C | 8.80 | 8.99 | Dose-dependent effect | Active | Active | 3 h | Active | Active | 3 h | Non-toxic | Non-toxic | –
11 | CCCC(=O)N(Cc1ccc(-c2cc(F)ccc2-c2noc(=O)[nH]2)cc1)[C@H](C(=O)O)C(C)C | 7.68 | 7.85 | Dose-dependent effect | – | Active | 3 h | – | Active | 3 h | Non-toxic | Non-toxic | –
